# hDAT+cocaine: changed hDAT dopamine uptake under cocaine IC80, either direction, primary screen, cocaine antagonist project, cell-based, LLC-PK1 hDAT, [14C]-dopamine uptake, MLSMR; Sodium-dependent dopamine transporter (Homo sapiens), Q01959; LLC-PK1 hDAT cells, [14C]-dopamine uptake with cocaine IC80; actives deviate in either direction; B-score at 10 µM; 1.3% of 110,000 active; AID 449768, 2010;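 active = Z score or B-score, a plate-position-corrected score, falls beyond the plate's 99.7% confidence bounds, in either direction; inactive = both scores lie inside the 99.7% bounds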
# WNV protease inh: inhibitors of WNV NS2B-NS3 protease, primary screen, biochemical, fluorogenic substrate | 0.18% of 65,000 active | z-score (concentration not given with the values) | fluorogenic substrate Ex360/Em465; stronger effect = lower value | Genome polyprotein (West Nile virus), P06935; in the data active = z-score below about -3
# D1 allo mod: D1 CRE-luciferase signal change, two-sided – cell-based, HEK293 D1, dopamine EC30, D1 allosteric modulator project, primary screen; dopamine EC30 potentiation; actives deviate in either direction; B-score at 10 µM; 5.9% of 58,000 active;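 active = luminescence count or its row- and column-corrected plate score outside the 99.7% band of the plate's sample wells, on either side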
# Target sequence (P21728 whole entry, looked up): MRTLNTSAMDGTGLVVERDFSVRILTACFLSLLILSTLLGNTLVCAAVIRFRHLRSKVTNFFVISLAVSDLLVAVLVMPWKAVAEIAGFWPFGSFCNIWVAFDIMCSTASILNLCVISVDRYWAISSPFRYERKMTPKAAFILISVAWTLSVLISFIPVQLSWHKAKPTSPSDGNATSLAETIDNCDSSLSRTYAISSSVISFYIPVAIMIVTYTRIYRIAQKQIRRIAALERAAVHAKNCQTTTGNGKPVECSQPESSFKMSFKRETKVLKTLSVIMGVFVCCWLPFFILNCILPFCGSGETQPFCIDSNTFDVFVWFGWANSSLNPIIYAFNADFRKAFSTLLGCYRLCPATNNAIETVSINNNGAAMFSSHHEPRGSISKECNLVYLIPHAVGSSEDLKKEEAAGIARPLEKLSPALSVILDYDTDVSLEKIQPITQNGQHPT
# AP complement: alternative complement pathway inhibitors, primary screen, biochemical, ELISA, human serum, orthogonally pooled compounds; LPS-coated ELISA, C3 deposition; tested in compound mixtures; inhibition, % at 5 µM; 0.08% of 62,000 active;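 active = inhibition above 30% in each of the two pooled mixtures holding the compound, so the lower value exceeds 30%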
#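 Medium: diluted human serum in Mg2+-EGTA GVB++. Assay system: human serum complement alternative pathway, C3 deposition onto LPS. Also added: Plate-bound LPS. Technique: Anti-C3 ELISA, OD 450 nm. Measure: percent inhibition. Incubation: 1 h at 37 °C. Dosing: 5 µM each compound, pools of ten, 50 µM per pool.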
# Hits are given with their value; n = inactive; x = not tested or not shown. Only a selection was taken, and hits are over-represented in it overall.
SMILES,hDAT+cocaine,WNV protease inh,D1 allo mod,AP complement
CCCCCCNC(=O)N[C@@H](C(=O)NCCC[C@H]1CN2C(=NC[C@@H]2Cc2ccccc2)N1CCc1cccc(OC)c1)C(C)C,-3,x,x,x
COc1ccc(CN(C(=O)c2ccco2)c2ccc(Br)cc2)cc1OC,n,n,n,n
Cc1ccc(C(=O)/C=C/Nc2cccc(O)c2)cc1,n,n,-2.8,n
CSc1ccccc1NC(=O)c1cccnc1,n,n,n,n
O=C(OCn1nnc2ccccc2c1=O)c1cccnc1Cl,n,x,x,x
Cc1nc(SCc2nc3ccccc3[nH]2)c2oc3ccccc3c2n1,n,n,n,n
O=C(O)CCc1ccc(-c2ccc(Cl)cc2)n1CC(=O)O,n,n,-3.7,n
CCCCn1c(SCc2ccccn2)nc2c1c(=O)n(C)c(=O)n2C,n,x,x,x
O=C(Nc1cccc(F)c1)N1CCN(C/C=C/c2ccccc2)CC1,2.2,x,x,x
O=C(CSc1nnc2scc(-c3ccc(Cl)cc3)n12)NCc1ccco1,n,n,n,n
OCCNC1=NCCN1,n,-3.2,x,n
COC(=O)CSc1nc(-c2ccc(F)cc2)cc(C(F)(F)F)n1,n,x,x,x
CC1NC(=O)N(C)C2NC(=O)N(C)C(c3ccccc3)C12 (stereo unspecified),n,n,x,n
COc1ccc(C2C(C#N)=C3NC(=O)c4c(sc5c4CCCCC5)N3C3=C2C(=O)CC(C)(C)C3)cc1 (stereo unspecified),2.3,x,x,x
O=c1c2ccccc2oc2cc(C#CC3(O)CCCCC3)ccc12,2.2,x,x,x
N=c1n(CCO)c2ccccc2n1CCOc1ccc(Cl)cc1Cl,3,n,n,n
CCOC(=O)C1=C(N)OC2=C(C(=O)CC(C)(C)C2)C1c1cccs1 (stereo unspecified),n,x,x,x
CC(=O)Nc1ccccc1N(C)S(=O)(=O)c1ccc(C)cc1,n,n,n,n
CC1(C)Cc2c(C#N)c(NCc3ccco3)nc(-c3ccco3)c2CO1,n,n,x,x
COc1ccc(CN2CCCCC2C(=O)Nc2ccc(OC)c(OCC(C)C)c2)cc1OC (stereo unspecified),n,x,x,x
O=C(c1ccco1)N1CCN(S(=O)(=O)c2cccc(C(F)(F)F)c2)CC1,-1.8,n,n,n
COc1ccc(C(=O)NCCc2c[nH]c3ccccc23)cc1S(=O)(=O)N1CCOCC1,n,n,n,n
COP1(=O)C=C[C@H](N(Cc2ccccc2)S(=O)(=O)c2ccccc2[N+](=O)[O-])[C@@H](C)O1 (stereo partly specified),n,x,x,x
NC(=O)Cc1c[nH]c2cccc(O)c12,n,n,n,n
COc1ccc(S(=O)(=O)N2CCCC(C(=O)Nc3cccc(C(C)=O)c3)C2)cc1 (stereo unspecified),1.9,n,n,n
SMILES,hDAT+cocaine,WNV protease inh,D1 allo mod,AP complement
CC(=O)n1nc(-c2ccco2)nc1N,n,n,n,n
CN(C)c1ccc(/C=C/c2cc[n+](C)cc2)cc1,-3.7,x,x,x
Cc1onc(-c2ccccc2Cl)c1C(=O)NCc1ccccn1,n,n,n,n
CCNC(=S)N/N=C/c1ccc(OCC(=O)Nc2ccc(C)cc2)cc1,-2.9,x,x,x
CC(=O)c1c(C)nn(CC(O)COc2ccc3c(c2)CCC3)c1C (stereo unspecified),15,n,n,n
CN(C)CCn1c(C(=O)Nc2ccccc2)cc2ccccc21,n,n,-2.7,n
Cc1ccc(N2C(=O)C(c3c(C)[nH]n(-c4ccccc4)c3=O)(C(F)(F)F)C3=C2CC(C)(C)CC3=O)cc1 (stereo unspecified),-5.1,x,x,x
Oc1c(Cl)cc(Cl)cc1Sc1cc(Cl)cc(Cl)c1O,-4.3,n,n,n
COC(=O)C1=C(C(=O)OC)[C@@H]2N(C)c3ccccc3[C@@]23C[C@@H](C(=O)OC)N(C(=O)c2ccc(Br)cc2)C3=N1,n,x,x,x
O=C(Nc1nc2c(c(=O)[nH]1)CCCC2)C1CC1,n,x,x,x
NC1=NC[C@@H](Cc2ccc(O)cc2)N1CCC12CC3CC(CC(C3)C1)C2,n,x,x,x
CCOC(=O)c1c(NC(=O)CSc2nnc(CNc3ccc(F)cc3)o2)sc(C)c1C,n,n,-4.5,n
S=C(Nc1ccccc1)N1CCCCCC1,-8.4,x,x,x
CCOC(=O)c1oc2ccccc2c1NC(=O)c1ccc(Cl)s1,-2.4,x,x,x
COc1ccc(OCc2ccc(C(=O)N3CCOCC3)cc2)cc1,n,x,x,x
Clc1cccc2sc(-c3nnc(-c4ccccc4)o3)c(Cl)c12,n,x,x,x
CCOc1ccc(NC(=O)CN2CCN(CC(=O)c3ccc(OCC)cc3)CC2)cc1,2,n,n,n
Cc1nc(N2CCN(C)CC2)[nH]c(=O)c1Cc1cccc2ccccc12,2.5,n,n,n
O=C(c1c(O)c2ccccc2oc1=O)C1CCCCC1,n,x,x,x
CCCCNC(=O)NS(=O)(=O)c1ccc(NS(=O)(=O)c2ccccc2)cc1,n,n,n,n
Cc1ccc(NC(=O)NC2=N/C(=C(/C#N)C(=O)N3CCCC3)c3ccccc32)cc1,n,n,-3.8,n
CCOc1ccc(NCc2nnc(SCc3ccccc3Cl)n2-c2ccccc2)cc1,-12,x,x,x
CC(=O)Oc1ccccc1C(=O)Oc1ccc(/C=N/n2cnnc2)cc1,n,n,-3.3,n
CCn1c(CNc2ccc(Cl)cc2)nnc1SCc1ccccc1,1.8,x,x,x
CCOC(=O)c1c(C)[nH]c(C)c1C(=O)COC(=O)c1ccc(Cl)c(S(N)(=O)=O)c1,n,x,x,x
SMILES,hDAT+cocaine,WNV protease inh,D1 allo mod,AP complement
CC(C)NC(=O)CSc1nnc(C2CC2)n1-c1ccccc1,n,x,x,x
COc1ccc(Br)cc1S(=O)(=O)n1ccnc1C,2.7,n,n,n
Cc1ccc(C2=NOC(C)(c3nnc(Cc4ccccc4)o3)C2)cc1 (stereo unspecified),n,x,x,x
O=C1c2cccnc2C(=O)N1Cc1ccc(Cl)cc1,n,x,x,x
Cc1nnc(NC(=O)CCC(=O)NCc2ccco2)s1,n,n,n,n
O=C(c1ccco1)N1CCN(CC(O)Cn2c3ccccc3c3ccccc32)CC1 (stereo unspecified),n,n,n,n
O=C(Oc1cccc2ccccc12)c1ccco1,n,n,n,n
COCCn1c(C)cc(C(=O)COC(=O)c2n[nH]c3ccccc23)c1C,n,n,-8.4,n
COc1ccc(-n2cnnc2SCc2csc(-c3ccccc3)n2)cc1,n,n,n,n
COc1cc(/C=C(/C#N)c2ccc(C)cc2)ccc1Oc1ccc([N+](=O)[O-])cn1,n,x,x,x
COc1ccc(C2C(C#N)=C(N)Oc3n[nH]c(C)c32)cc1Cn1nnc2ccccc21 (stereo unspecified),n,n,n,n
COc1cccc(C(=O)Nc2ccc(NC(C)=O)cc2)c1,n,x,x,x
Cn1nnnc1SCC(=O)N1CCN(c2ccc(Cl)cc2)CC1,x,n,n,n
